For experiment [1], the target named is Mitogen-activated protein kinase 9 (Homo sapiens) (UniProt P45984). The experiment is described as follows: Inhibition of JNK2 assessed as residual enzyme activity at 10 uM relative to untreated control. The method in brief:
(§1)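 Kinases of human origin, except CK1δ, which is rat. Run in 50 mM Tris/HCl pH 7.5, 0.1 mM EGTA, 0.1% 2-mercaptoethanol and 10 mM Mg acetate, with [γ-33P]ATP at 20 µM, 30 min at 21 °C. Acid-stopped and captured on P81 filters. Compound tested at 10 µM; residual % of uninhibited control, duplicate determinations.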

Experiment [2] addresses Mitogen-activated protein kinase 11 (Homo sapiens) (UniProt Q15759). As to the kind of experiment: Inhibition of P38beta assessed as residual enzyme activity at 10 uM relative to untreated control. The essentials: as §1
The target of experiment [3] is Ribosomal protein S6 kinase alpha-3 (Homo sapiens) (UniProt P51812). As to the kind of experiment: Inhibition of RSK2 assessed as residual enzyme activity at 10 uM relative to untreated control.
Experiment [4] deals with Ribosomal protein S6 kinase beta-1 (Homo sapiens) (UniProt P23443). As to the kind of experiment: Inhibition of S6K1 assessed as residual enzyme activity at 10 uM relative to untreated control. The method in brief:
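Buffer Tris/HCl pH 7.5, EGTA and 2-mercaptoethanol. 30 min at 21 °C, compound at 10 µM. P81 filter read-out. Residual activity versus control, duplicates.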

The target of experiment [5] is MAP kinase-interacting serine/threonine-protein kinase 2 (Homo sapiens) (UniProt Q9HBH9). As to the kind of experiment: Inhibition of MNK2 assessed as residual enzyme activity at 10 uM relative to untreated control. The method in brief:
(§2)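 Assayed with [γ-33P]ATP at 50 µM and 10 mM Mg acetate in 50 mM Tris/HCl pH 7.5, 0.1 mM EGTA, 0.1% 2-mercaptoethanol, 30 min, 21 °C. Phosphoric acid stop, P81 filter capture. ERK2 and Lck are mouse; AMPK is rat. 10 µM compound; % activity remaining relative to control without inhibitor, duplicates.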

The target in experiment [6] is Calcium/calmodulin-dependent protein kinase kinase 2 (Homo sapiens) (UniProt Q96RR4). The experiment is described as follows: Inhibition of CAMKKbeta assessed as residual enzyme activity at 10 uM relative to untreated control.
The nature of experiment [7]: Inhibition of AMPK assessed as residual enzyme activity at 10 uM relative to untreated control. The method in brief: as §2
For experiment [8], the target named is T1, Serine/threonine-protein kinase BRSK2 (Homo sapiens) (UniProt Q8IWQ3).
T1 sequence (whole entry): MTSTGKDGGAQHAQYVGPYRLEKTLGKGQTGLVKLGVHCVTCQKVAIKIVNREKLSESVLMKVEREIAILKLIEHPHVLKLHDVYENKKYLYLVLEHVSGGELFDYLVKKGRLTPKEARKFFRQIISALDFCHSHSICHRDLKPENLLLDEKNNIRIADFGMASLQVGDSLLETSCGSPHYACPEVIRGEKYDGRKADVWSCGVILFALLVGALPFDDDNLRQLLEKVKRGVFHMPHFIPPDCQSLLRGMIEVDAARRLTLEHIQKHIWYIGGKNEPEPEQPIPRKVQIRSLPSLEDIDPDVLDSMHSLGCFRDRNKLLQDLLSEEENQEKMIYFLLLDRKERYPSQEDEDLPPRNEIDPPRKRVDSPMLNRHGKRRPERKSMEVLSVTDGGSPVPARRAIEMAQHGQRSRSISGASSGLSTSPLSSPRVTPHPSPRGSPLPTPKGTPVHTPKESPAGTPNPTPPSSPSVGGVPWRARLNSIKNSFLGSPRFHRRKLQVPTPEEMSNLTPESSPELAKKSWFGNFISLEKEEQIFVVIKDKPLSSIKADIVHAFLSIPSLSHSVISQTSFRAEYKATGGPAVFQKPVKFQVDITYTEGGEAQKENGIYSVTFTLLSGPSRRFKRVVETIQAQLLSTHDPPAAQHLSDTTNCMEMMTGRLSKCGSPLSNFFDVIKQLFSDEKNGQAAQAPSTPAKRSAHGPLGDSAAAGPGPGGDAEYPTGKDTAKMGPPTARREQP
As to the kind of experiment: Inhibition of BRSK2 assessed as residual enzyme activity at 10 uM relative to untreated control. The method in brief: as §2

For experiment [9], the target named is T2, Serine/threonine-protein kinase 3 (Homo sapiens) (UniProt Q13188).
T2 sequence (whole entry): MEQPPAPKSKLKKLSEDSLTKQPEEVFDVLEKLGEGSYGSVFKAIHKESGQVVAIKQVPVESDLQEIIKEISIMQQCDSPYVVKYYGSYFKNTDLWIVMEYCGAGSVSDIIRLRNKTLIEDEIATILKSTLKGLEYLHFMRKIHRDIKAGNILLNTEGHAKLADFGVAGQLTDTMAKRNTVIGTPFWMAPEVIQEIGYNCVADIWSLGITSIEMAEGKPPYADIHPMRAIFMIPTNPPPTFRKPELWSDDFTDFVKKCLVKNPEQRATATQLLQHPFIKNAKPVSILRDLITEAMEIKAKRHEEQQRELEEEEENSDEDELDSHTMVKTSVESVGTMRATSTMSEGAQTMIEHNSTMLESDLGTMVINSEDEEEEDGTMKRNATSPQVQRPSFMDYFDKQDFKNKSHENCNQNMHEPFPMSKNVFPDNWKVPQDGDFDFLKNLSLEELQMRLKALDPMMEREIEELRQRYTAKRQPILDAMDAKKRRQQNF
As to the kind of experiment: Inhibition of MST2 assessed as residual enzyme activity at 10 uM relative to untreated control. The essentials: as §1

In experiment [10] the target is T3, Eukaryotic elongation factor 2 kinase (Homo sapiens) (UniProt O00418).
T3 sequence (whole entry): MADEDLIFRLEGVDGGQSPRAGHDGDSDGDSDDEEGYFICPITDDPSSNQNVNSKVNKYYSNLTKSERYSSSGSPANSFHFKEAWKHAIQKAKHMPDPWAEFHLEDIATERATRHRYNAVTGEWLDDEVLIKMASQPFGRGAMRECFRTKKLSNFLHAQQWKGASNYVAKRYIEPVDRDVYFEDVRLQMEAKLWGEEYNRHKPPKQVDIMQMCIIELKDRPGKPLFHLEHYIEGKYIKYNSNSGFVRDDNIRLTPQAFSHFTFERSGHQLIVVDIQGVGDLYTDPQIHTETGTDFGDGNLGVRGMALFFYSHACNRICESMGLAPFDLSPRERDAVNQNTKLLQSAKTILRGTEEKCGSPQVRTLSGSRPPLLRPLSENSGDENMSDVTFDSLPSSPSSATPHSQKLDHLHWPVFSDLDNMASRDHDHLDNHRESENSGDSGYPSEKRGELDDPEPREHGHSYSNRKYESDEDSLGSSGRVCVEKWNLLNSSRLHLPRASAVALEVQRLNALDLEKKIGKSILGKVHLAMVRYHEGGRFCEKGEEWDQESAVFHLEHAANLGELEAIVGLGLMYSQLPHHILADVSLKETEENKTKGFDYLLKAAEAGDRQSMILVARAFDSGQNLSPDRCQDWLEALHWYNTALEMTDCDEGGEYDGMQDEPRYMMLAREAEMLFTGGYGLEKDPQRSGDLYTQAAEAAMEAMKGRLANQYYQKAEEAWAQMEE
The experiment is described as follows: Inhibition of EF2K assessed as residual enzyme activity at 10 uM relative to untreated control.

The test system of a further experiment is Lck (Mus musculus). The experiment is described as follows: Inhibition of Lck assessed as residual enzyme activity at 10 uM relative to untreated control.

Sequence of Ribosomal protein S6 kinase beta-1 (Homo sapiens) (P23443 whole entry, looked up): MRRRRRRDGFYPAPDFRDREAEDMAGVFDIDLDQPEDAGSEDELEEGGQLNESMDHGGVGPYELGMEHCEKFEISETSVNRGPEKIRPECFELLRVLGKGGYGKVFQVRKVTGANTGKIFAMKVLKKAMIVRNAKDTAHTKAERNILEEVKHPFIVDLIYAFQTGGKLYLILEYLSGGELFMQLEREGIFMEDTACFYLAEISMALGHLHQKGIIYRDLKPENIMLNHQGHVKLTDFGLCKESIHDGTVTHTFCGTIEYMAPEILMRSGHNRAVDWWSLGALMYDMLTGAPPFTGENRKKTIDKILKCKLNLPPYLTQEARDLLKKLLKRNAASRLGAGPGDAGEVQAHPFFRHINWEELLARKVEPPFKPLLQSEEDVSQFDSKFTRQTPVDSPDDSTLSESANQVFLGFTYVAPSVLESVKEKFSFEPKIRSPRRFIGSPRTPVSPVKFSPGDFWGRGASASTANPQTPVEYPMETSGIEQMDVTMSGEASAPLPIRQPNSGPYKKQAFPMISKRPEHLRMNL
Sequence of Calcium/calmodulin-dependent protein kinase kinase 2 (Homo sapiens) (Q96RR4 2-588 limits assumed): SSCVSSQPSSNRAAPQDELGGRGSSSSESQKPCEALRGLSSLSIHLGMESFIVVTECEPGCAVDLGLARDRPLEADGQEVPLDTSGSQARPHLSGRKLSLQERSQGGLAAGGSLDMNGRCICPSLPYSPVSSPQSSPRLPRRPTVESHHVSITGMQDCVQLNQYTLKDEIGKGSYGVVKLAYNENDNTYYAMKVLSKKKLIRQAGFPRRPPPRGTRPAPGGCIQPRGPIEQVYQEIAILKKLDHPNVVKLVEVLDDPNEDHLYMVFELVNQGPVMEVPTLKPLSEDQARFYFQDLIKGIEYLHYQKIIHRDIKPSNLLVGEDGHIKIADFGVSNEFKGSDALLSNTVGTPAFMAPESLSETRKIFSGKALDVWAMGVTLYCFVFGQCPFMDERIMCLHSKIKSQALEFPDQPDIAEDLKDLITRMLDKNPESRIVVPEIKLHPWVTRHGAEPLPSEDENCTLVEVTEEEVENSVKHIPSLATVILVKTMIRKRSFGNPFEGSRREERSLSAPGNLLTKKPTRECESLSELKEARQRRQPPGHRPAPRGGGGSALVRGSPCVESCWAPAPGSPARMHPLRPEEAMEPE
Sequence of MAP kinase-interacting serine/threonine-protein kinase 2 (Homo sapiens) (Q9HBH9 whole entry, looked up): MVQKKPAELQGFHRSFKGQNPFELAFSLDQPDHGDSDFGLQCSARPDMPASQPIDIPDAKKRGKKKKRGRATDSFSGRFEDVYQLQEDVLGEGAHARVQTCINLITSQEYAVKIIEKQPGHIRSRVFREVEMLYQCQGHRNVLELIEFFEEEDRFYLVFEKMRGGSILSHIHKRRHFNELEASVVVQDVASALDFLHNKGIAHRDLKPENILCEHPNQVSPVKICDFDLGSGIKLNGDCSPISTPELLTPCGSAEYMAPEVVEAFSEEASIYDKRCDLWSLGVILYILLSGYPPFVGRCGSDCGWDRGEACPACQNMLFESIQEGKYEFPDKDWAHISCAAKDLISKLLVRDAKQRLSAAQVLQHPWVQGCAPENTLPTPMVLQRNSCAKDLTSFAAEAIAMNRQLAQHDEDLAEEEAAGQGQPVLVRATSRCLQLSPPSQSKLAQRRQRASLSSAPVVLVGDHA
Sequence of Ribosomal protein S6 kinase alpha-3 (Homo sapiens) (P51812 whole entry): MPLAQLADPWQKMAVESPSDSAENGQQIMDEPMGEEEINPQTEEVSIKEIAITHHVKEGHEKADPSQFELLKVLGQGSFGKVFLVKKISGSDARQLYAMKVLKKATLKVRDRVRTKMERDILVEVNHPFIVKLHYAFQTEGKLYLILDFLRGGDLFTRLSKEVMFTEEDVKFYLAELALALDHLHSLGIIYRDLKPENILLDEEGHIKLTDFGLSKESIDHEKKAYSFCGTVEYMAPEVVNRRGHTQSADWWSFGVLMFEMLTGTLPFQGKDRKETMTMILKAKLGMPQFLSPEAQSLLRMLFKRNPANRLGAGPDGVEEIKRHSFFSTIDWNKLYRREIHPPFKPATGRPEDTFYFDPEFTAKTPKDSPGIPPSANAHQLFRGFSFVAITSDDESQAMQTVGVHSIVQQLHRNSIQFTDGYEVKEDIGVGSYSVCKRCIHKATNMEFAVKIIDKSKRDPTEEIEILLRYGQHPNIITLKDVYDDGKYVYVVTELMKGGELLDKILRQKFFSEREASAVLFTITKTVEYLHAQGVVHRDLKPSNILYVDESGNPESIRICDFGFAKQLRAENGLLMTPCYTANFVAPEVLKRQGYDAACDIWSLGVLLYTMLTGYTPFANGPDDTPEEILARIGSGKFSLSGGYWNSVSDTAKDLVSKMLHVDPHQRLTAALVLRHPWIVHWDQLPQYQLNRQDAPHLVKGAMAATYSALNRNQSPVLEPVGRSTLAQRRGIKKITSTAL
Sequence of Mitogen-activated protein kinase 9 (Homo sapiens) (P45984 whole entry, looked up): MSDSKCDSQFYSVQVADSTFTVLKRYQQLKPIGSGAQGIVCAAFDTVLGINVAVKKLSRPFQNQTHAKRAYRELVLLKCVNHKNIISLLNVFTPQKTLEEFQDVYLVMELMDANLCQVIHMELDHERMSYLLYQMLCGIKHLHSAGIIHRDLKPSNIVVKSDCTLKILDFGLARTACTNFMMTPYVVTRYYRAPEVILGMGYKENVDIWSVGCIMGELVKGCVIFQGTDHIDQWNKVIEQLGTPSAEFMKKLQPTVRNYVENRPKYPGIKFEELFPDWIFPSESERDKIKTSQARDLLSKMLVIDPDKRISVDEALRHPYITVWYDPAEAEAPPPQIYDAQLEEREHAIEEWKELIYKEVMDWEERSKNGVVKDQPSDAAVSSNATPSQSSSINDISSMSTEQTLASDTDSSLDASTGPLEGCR
Sequence of Mitogen-activated protein kinase 11 (Homo sapiens) (Q15759 whole entry): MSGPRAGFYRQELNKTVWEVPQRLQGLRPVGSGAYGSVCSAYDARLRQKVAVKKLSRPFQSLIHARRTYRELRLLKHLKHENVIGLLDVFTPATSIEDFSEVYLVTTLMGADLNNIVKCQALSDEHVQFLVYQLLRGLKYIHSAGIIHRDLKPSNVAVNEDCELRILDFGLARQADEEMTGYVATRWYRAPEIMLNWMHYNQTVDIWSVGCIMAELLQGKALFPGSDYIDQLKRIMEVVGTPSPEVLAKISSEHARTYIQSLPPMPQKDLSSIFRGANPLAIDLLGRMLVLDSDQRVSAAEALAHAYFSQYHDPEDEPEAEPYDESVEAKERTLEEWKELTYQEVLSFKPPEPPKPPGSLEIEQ

For `c1ccc2c(c1)[nH]c1c2ccc2cc[nH]c21`, the Activity came to 118% in experiment [1]; 100% in experiment [2]; 99% in [3]; 89% in [4]; 95% in experiment [5]; 93% in experiment [6]. The Activity was 80% in experiment [7]; 58% in experiment [8]; 82% in experiment [9]; 101% in experiment [10]; 88% in the experiment on Lck (Mus musculus).

For `O=Cc1c[nH]c2c1ccc1c3ccccc3[nH]c12`, the Activity worked out at 128% in [1]; 80% in [2]; 77% in experiment [3]; 55% in [5]; 56% in [6]; 59% in [7]. Also, the Activity in experiment [8] amounted to 22%; in [9], 63%; in experiment [10], 90%.

For `O=Cc1c[nH]c2ccc3c4ccccc4[nH]c3c12`, the Activity was 111% in experiment [1]; 96% in [2]; 78% in [3]; 82% in experiment [4]; 109% in experiment [5]; 102% in experiment [6]. Further, the Activity was 85% in experiment [7]; 101% in [8]; 96% in experiment [9]; 105% in [10]; 114% in the experiment on Lck (Mus musculus).

As to `c1ccc2c(c1)[nH]c1c3cc[nH]c3ccc21`, the Activity turned out to be 130% in experiment [1]; 91% in experiment [2]; 107% in [3]; 87% in [4]; 103% in experiment [5]; 87% in [6]. The Activity stood at 79% in [7]; 76% in [8]; 77% in experiment [9]; 92% in experiment [10]; 81% in the experiment on Lck (Mus musculus).

The values are drawn from ChEMBL document CHEMBL1154186, “Synthesis, kinase inhibitory potencies, and in vitro antiproliferative evaluation of new Pim kinase inhibitors” (J Med Chem, 2009).
